Assays:
Assay type in all cases: cell membranes, Membrane
D(1A) dopamine receptor = D(1A) dopamine receptor (Rattus norvegicus, UniProt P18901); experiment: Compound was evaluated for the inhibition of [3H]-SCH- 23390 binding to Dopamine receptor D1 of rat striatal membranes
Summary of the method: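 Rat striatum homogenized in Tris-HCl pH 7.4, pellet washed twice at 20,000g and resuspended at 3.5 mg wet weight/mL in 50 mM Tris-HCl with 120 mM NaCl, 5 mM KCl, 2 mM CaCl2, 1 mM MgCl2. Triplicates, three separate days. IC50 by log-probit analysis.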

D(2) dopamine receptor [1] = biological target: T1, D(2) dopamine receptor (Rattus norvegicus, UniProt P61169); experiment: Compound was evaluated for the inhibition of [3H]spiperone binding to dopamine receptor D2 of rat striatal membranes
Summary of the method: (§1)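 Rat striatal membranes were washed twice at 20,000g and suspended at 3.5 mg wet weight/mL in 50 mM Tris-HCl pH 7.4 with 120 mM NaCl, 5 mM KCl, 2 mM CaCl2, 1 mM MgCl2. Displacement of 0.1 nM [3H]spiperone (final) by 6-7 concentrations of test drug. Nonspecific binding defined with 1 μM (+)-butaclamol. Triplicates, repeated on three days. IC50 from log-probit plot.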

D(2) dopamine receptor [2] = biological target: T1, D(2) dopamine receptor; experiment: Compound was evaluated for the inhibition of [3H]spiperone binding to Dopamine receptor D2 of rat striatal membranes; summary of the method: as §1

D(1A) dopamine receptor, sequence (P18901 whole entry): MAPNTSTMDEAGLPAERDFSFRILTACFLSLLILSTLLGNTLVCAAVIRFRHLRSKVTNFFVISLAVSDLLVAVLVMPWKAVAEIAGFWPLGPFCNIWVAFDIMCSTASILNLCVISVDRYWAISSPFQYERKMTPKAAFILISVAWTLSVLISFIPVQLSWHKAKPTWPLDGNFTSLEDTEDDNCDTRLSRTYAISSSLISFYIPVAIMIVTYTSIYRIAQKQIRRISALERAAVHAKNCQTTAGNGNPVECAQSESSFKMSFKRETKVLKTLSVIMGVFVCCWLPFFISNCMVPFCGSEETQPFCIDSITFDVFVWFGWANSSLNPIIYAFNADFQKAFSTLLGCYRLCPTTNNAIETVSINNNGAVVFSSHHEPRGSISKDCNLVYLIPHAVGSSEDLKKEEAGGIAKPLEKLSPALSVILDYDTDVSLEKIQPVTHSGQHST
T1 sequence (P61169 whole entry): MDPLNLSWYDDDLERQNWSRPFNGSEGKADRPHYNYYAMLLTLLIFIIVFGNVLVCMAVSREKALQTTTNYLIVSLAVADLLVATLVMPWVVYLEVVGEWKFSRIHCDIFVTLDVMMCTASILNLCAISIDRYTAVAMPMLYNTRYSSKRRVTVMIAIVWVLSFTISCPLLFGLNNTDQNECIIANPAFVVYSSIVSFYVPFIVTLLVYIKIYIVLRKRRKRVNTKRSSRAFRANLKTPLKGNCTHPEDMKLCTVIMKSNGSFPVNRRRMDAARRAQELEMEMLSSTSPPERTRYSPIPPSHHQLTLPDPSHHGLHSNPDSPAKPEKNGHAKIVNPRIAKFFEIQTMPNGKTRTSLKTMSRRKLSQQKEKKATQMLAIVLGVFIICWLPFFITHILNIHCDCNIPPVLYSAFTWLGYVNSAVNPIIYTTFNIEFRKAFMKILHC

| Structure (SMILES) | IC50 (D(1A) dopamine receptor) [µM] | IC50 (D(2) dopamine receptor [1]) [µM] | IC50 (D(2) dopamine receptor [2]) [µM] |
| --- | --- | --- | --- |
| CCCN(CCc1ccccc1)CCc1ccc(O)c(F)c1 | 38 | 0.58 | – |
| CCCN(CC)CCc1ccc(F)c(O)c1 | 11.1 | 1.97 | – |
| CCN(CCc1ccccc1)CCc1ccc(F)c(O)c1 | 8 | – | – |
| CCCN(CCC)CCc1ccc(F)c(O)c1 | 11.4 | 0.95 | – |
| CCCN(CCc1ccccc1)CCc1ccc(F)c(O)c1 | 10.9 | 0.25 | – |
| NCCc1ccc(F)c(O)c1 | 6.15 | – | 4.64 |

Reference: ChEMBL document CHEMBL1124899 (J Med Chem, 1990)
